From ChEMBL document CHEMBL5030525, “Design, synthesis and antitumor activity evaluation of trifluoromethyl-substituted pyrimidine derivatives” (Bioorg Med Chem Lett, 2021)

Assays:
GES1 = test: Cytotoxicity against human GES1 cells assessed as reduction in cell viability measured after 72 hrs by MTT assay; assay type: cell-based; conditions: GES1, 72 h
Procedure, shortened: (§1)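 Cells in log phase were seeded at 3000–5000 per well and cultured 24 h at 37 °C, then exposed to a range of compound concentrations in fresh medium for 72 h. MTT was added and incubated 4 h at 37 °C, formazan was dissolved in DMSO, and absorbance was read at 490 nm. IC50 was taken from survival rate, as mean ± SD of three independent experiments. Stocks were 10 mM in DMSO.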

PC-3 = test: Antiproliferative activity against human PC-3 cells assessed as inhibition of cell growth measured after 72 hrs by MTT assay; assay type: functional, cell-based; conditions: PC-3, 72 h; procedure, shortened: as §1
[1] = Selectivity index, ratio of IC50 for cytotoxicity against human GES1 cells to IC50 for antiproliferative activity against human NCI-H1975 cells; assay type: toxicity, cell-based; conditions: GES1 cells versus NCI-H1975 cells, read-out: Ratio IC50
Procedure, shortened: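 Ratio of GES-1 IC50 to H1975 IC50. Both came from the 72 h MTT assay, with IC50 as the mean ± SD of three separate experiments.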

MCF7 = test: Antiproliferative activity against human MCF7 cells assessed as inhibition of cell growth measured after 72 hrs by MTT assay; assay type: functional, cell-based; conditions: MCF7, 72 h; procedure, shortened: as §1
NCI-H1975 = test: Antiproliferative activity against human NCI-H1975 cells assessed as inhibition of cell growth measured after 72 hrs by MTT assay; assay type: functional, cell-based; conditions: NCI-H1975, 72 h; procedure, shortened: as §1
MGC-803 = test: Antiproliferative activity against human MGC-803 cells assessed as inhibition of cell growth measured after 72 hrs by MTT assay; assay type: functional, cell-based; conditions: MGC-803, 72 h; procedure, shortened: as §1

SMILES | IC50 (GES1) | IC50 (PC-3) | selectivity ratio [1] | IC50 (MCF7) | IC50 (NCI-H1975) | IC50 (MGC-803)
C=CC(=O)Nc1cccc(Nc2cc(C(F)(F)F)nc(SCc3ccc(C(F)(F)F)cc3)n2)c1 | 31.5 µM | 5.65 µM | 6.6 | 7.08 µM | 4.77 µM | 9.8 µM
C=CC(=O)Nc1cccc(Nc2cc(C(F)(F)F)nc(SCc3ccccc3Cl)n2)c1 |  | 13.6 µM |  | 11.8 µM | 13.1 µM | 28.4 µM
C=CC(=O)Nc1cccc(Nc2cc(C(F)(F)F)nc(SCC3CCOCC3)n2)c1 |  | 8.96 µM |  | 17.7 µM | 16.3 µM | 28.3 µM
O=c1[nH]cc(F)c(=O)[nH]1 [FLUOROURACIL] | 19.3 µM | 6.23 µM | 2.06 | 8.77 µM | 9.37 µM | 9.05 µM
C=CC(=O)Nc1cccc(Nc2cc(C(F)(F)F)nc(SCc3ccccc3C(F)(F)F)n2)c1 |  | 7.96 µM |  | 17.2 µM | 6.55 µM | 26.6 µM
FC(F)(F)c1ccc(CSc2nc(N3CCOCC3)cc(C(F)(F)F)n2)cc1 |  | 40.8 µM |  | > 50 µM | > 50 µM | > 50 µM
Fc1ccc(Nc2cc(C(F)(F)F)nc(SCc3ccc(C(F)(F)F)cc3)n2)cc1Cl |  | 35 µM |  | > 50 µM | 22.1 µM | 41.4 µM
C=CC(=O)Nc1cccc(Nc2cc(C(F)(F)F)nc(SCc3cccc(C(F)(F)F)c3)n2)c1 |  | 5.92 µM |  | 12.4 µM | 5.07 µM | 18.7 µM
C=CC(=O)Nc1cccc(Nc2cc(C(F)(F)F)nc(SCc3ccccc3Br)n2)c1 |  | 8.17 µM |  | 20.2 µM | 9.62 µM | 30.9 µM
Cc1ccc(Nc2cc(C(F)(F)F)nc(SCc3ccc(C(F)(F)F)cc3)n2)cc1 |  | 16.5 µM |  | > 50 µM | 20.6 µM | 32.3 µM
COc1ccc(Nc2cc(C(F)(F)F)nc(SCc3ccc(C(F)(F)F)cc3)n2)cc1 |  | 35.3 µM |  | 22.2 µM | 13.8 µM | 8.7 µM
FC(F)(F)c1ccc(CSc2nc(N3CCN(c4ccccc4)CC3)cc(C(F)(F)F)n2)cc1 |  | 42.7 µM |  | > 50 µM | > 50 µM | 35.2 µM
FC(F)(F)c1ccc(CSc2nc(Sc3ncccn3)cc(C(F)(F)F)n2)cc1 |  | > 50 µM |  | > 50 µM | 14 µM | 28.6 µM
COc1cc(Nc2cc(C(F)(F)F)nc(SCc3ccc(C(F)(F)F)cc3)n2)cc(OC)c1OC |  | 19.5 µM |  | 10.9 µM | 9.92 µM | 15.5 µM
FC(F)(F)c1ccc(CSc2nc(Sc3ncc(-c4ccncc4)s3)cc(C(F)(F)F)n2)cc1 |  | 7.35 µM |  | 10.1 µM | 16.7 µM | 5.77 µM
C=CC(=O)Nc1cccc(Nc2cc(C(F)(F)F)nc(SCC3CCCCC3)n2)c1 |  | 12.5 µM |  | 11.2 µM | 18 µM | 34.1 µM
Nc1cccc(Nc2cc(C(F)(F)F)nc(SCc3ccc(C(F)(F)F)cc3)n2)c1 |  | 23.2 µM |  | 13.5 µM | 23.6 µM | 8.97 µM
Cc1csc(Sc2cc(C(F)(F)F)nc(SCc3ccc(C(F)(F)F)cc3)n2)n1 |  | 12 µM |  | 14.5 µM | 5.84 µM | 21.3 µM
C=CC(=O)Nc1cccc(Nc2cc(C(F)(F)F)nc(SCc3ccccc3C)n2)c1 |  | 15.1 µM |  | 33.6 µM | 14.6 µM | 18.2 µM
CCN1CCN(c2cc(C(F)(F)F)nc(SCc3ccc(C(F)(F)F)cc3)n2)CC1 |  | 27.2 µM |  | 22 µM | 15 µM | 25.6 µM
C=CC(=O)Nc1cccc(Nc2cc(C(F)(F)F)nc(SCc3cccc(OC)c3)n2)c1 |  | 11.5 µM |  | 8.91 µM | 9.45 µM | 32.4 µM
C=CC(=O)Nc1cccc(Nc2cc(C(F)(F)F)nc(SCc3ccc(Cl)cc3)n2)c1 |  | 9.99 µM |  | 15.8 µM | 11.7 µM | 29.3 µM
C=CC(=O)Nc1cccc(Nc2cc(C(F)(F)F)nc(SCC3CC3)n2)c1 |  | 12.6 µM |  | 14.2 µM | 19.2 µM | 38.7 µM
Cc1nnc(Sc2cc(C(F)(F)F)nc(SCc3ccc(C(F)(F)F)cc3)n2)s1 |  | > 50 µM |  | > 50 µM | 3.06 µM | 11.4 µM
FC(F)(F)c1ccc(CSc2nc(N3CCN(c4ncccn4)CC3)cc(C(F)(F)F)n2)cc1 |  | > 50 µM |  | > 50 µM | 18.3 µM | 35.2 µM
C=CC(=O)Nc1cccc(Nc2cc(C(F)(F)F)nc(SCc3cccc(Cl)c3)n2)c1 |  | 10.5 µM |  | 10.1 µM | 14.8 µM | 35.2 µM
C=CC(=O)Nc1cccc(Nc2cc(C(F)(F)F)nc(SCc3ccc(OC)cc3)n2)c1 |  | 15.8 µM |  | 7.59 µM | 10.2 µM | 15.1 µM
FC(F)(F)c1ccc(CSc2nc(N3CCN(c4ccccn4)CC3)cc(C(F)(F)F)n2)cc1 |  | > 50 µM |  | > 50 µM | 17.4 µM | 23.5 µM
C=CC(=O)Nc1cccc(Nc2cc(C(F)(F)F)nc(SCc3cccc(F)c3)n2)c1 |  | 8.57 µM |  | 23 µM | 13.7 µM | 7.14 µM
